According to ChEMBL document CHEMBL4190374, “Structure-Function Evaluation of Imidazopyridine Derivatives Selective for δ-Subunit-Containing γ-Aminobutyric Acid Type A (GABAA) Receptors” (J Med Chem, 2018):
One block for each compound: values may come before it. Activity calls are given as the source filed them. The calls are words filed in the database; no cut-off is given here.

How the values were obtained:
[1] = biological target: T1, Gamma-aminobutyric acid receptor subunit alpha-6/beta-3/delta (Rattus norvegicus) (UniProt P18506+P30191+P63079); test: Displacement of [3H]EBOB from rat GABA-A receptor alpha6beta3delta expressed in HEK293 cell membranes at 10 uM after 90 mins by liquid scintillation counting analysis relative to control
Summary of the method: (§1)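 Crude membranes from HEK 293 cells transiently Ca-phosphate-transfected with rat subunit cDNAs, harvested at 48 h. Membranes (150-200 µg protein) incubated with 3 nM [3H]EBOB in 50 mM Tris/citrate pH 7.3 plus 0.2 M NaCl. Compound up to 10 µM, final DMSO 0.1%, no GABA, 90 min at 21 °C. Bound radioligand collected by GF/C filtration and counted by scintillation.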

[2] = biological target: T2, Gamma-aminobutyric acid receptor subunit alpha-6/beta-3 (Rattus norvegicus) (UniProt P30191+P63079); test: Displacement of [3H]EBOB from rat GABA-A receptor alpha6beta3 expressed in HEK293 cell membranes at 10 uM after 90 mins by liquid scintillation counting analysis relative to control; summary of the method: as §1
[3] = biological target: T3, Gamma-aminobutyric acid receptor subunit alpha-6/beta-3/gamma-2 (Rattus norvegicus) (UniProt P18508+P30191+P63079); test: Displacement of [3H]EBOB from rat GABA-A receptor alpha6beta3gamma2 expressed in HEK293 cell membranes at 10 uM after 90 mins by liquid scintillation counting analysis relative to control; summary of the method: as §1
Rattus norvegicus = species on record: Rattus norvegicus; test: Selectivity ratio of IC50 for rat GABA-A receptor alpha6beta3delta expressed in HEK293 cells to IC50 for rat GABA-A receptor alpha6beta2delta expressed in HEK293 cells; assay type: cell-based
[4] = biological target: T1, Gamma-aminobutyric acid receptor subunit alpha-6/beta-3/delta (Rattus norvegicus); test: Displacement of [3H]EBOB from rat GABA-A receptor alpha6beta3delta expressed in HEK293 cell membranes up to 10 uM after 90 mins by liquid scintillation counting analysis relative to control; summary of the method: as §1
[5] = biological target: GABA A receptor alpha-6/beta-2/gamma-2 (Rattus norvegicus) (UniProt P18508+P30191+P63138); test: Displacement of [3H]EBOB from rat GABA-A receptor alpha6beta2gamma2 expressed in HEK293 cell membranes at 10 uM after 90 mins by liquid scintillation counting analysis relative to control; summary of the method: as §1
[6] = biological target: T4, Gamma-aminobutyric acid receptor subunit alpha-6/beta-3/delta (Rattus norvegicus, UniProt P18506+P30191+P63079); test: Displacement of [3H]EBOB from rat GABA-A receptor alpha6beta3delta expressed in HEK293 cell membranes after 90 mins by liquid scintillation counting analysis; summary of the method: as §1
[7] = biological target: Gamma-aminobutyric acid receptor subunit alpha-6/beta-2/delta (Rattus norvegicus) (UniProt P18506+P30191+P63138); test: Displacement of [3H]EBOB from rat GABA-A receptor alpha6beta2delta expressed in HEK293 cell membranes up to 10 uM after 90 mins by liquid scintillation counting analysis relative to control; summary of the method: as §1
[8] = biological target: Gamma-aminobutyric acid receptor subunit alpha-6/beta-2/delta (Rattus norvegicus, UniProt P18506+P30191+P63138); test: Displacement of [3H]EBOB from rat GABA-A receptor alpha6beta2delta expressed in HEK293 cell membranes after 90 mins by liquid scintillation counting analysis; summary of the method: as §1
[9] = biological target: Gamma-aminobutyric acid receptor subunit alpha-6/beta-3 (Rattus norvegicus, UniProt P30191+P63079); test: (§2) Displacement of [3H]EBOB from rat GABA-A receptor alpha6beta3 expressed in HEK293 cell membranes after 90 mins in presence of GABA by liquid scintillation counting analysis
[10] = biological target: T2, Gamma-aminobutyric acid receptor subunit alpha-6/beta-3 (Rattus norvegicus); test: as §2
[11] = biological target: T5, Gamma-aminobutyric acid receptor subunit alpha-1/beta-3/delta (Rattus norvegicus) (UniProt P18506+P62813+P63079); test: Displacement of [3H]EBOB from rat GABA-A receptor alpha1beta3delta expressed in HEK293 cell membranes at 10 uM after 90 mins by liquid scintillation counting analysis relative to control; summary of the method: as §1
[12] = biological target: T4, Gamma-aminobutyric acid receptor subunit alpha-6/beta-3/delta; test: (§3) Displacement of [3H]EBOB from rat GABA-A receptor alpha6beta3delta expressed in HEK293 cell membranes after 90 mins in presence of GABA by liquid scintillation counting analysis
[13] = biological target: T1, Gamma-aminobutyric acid receptor subunit alpha-6/beta-3/delta (Rattus norvegicus); test: as §3
[14] = biological target: T6, Gamma-aminobutyric acid receptor subunit alpha-1/beta-3 (Rattus norvegicus) (UniProt P62813+P63079); test: Displacement of [3H]EBOB from rat GABA-A receptor alpha1beta3 expressed in HEK293 cell membranes at 10 uM after 90 mins by liquid scintillation counting analysis relative to control; summary of the method: as §1
[15] = biological target: T7, Gamma-aminobutyric acid receptor subunit alpha-1/beta-3/gamma-2 (Rattus norvegicus) (UniProt P18508+P62813+P63079); test: Displacement of [3H]EBOB from rat GABA-A receptor alpha1beta3gamma2 expressed in HEK293 cell membranes at 10 uM after 90 mins by liquid scintillation counting analysis relative to control; summary of the method: as §1
[16] = biological target: T8, Gamma-aminobutyric acid receptor subunit alpha-4/beta-3 (Rattus norvegicus) (UniProt P28471+P63079); test: Displacement of [3H]EBOB from rat GABA-A receptor alpha4beta3 expressed in HEK293 cell membranes up to 10 uM after 90 mins by liquid scintillation counting analysis relative to control; summary of the method: as §1
[17] = biological target: T9, Gamma-aminobutyric acid receptor subunit alpha-4/beta-3/delta (Rattus norvegicus) (UniProt P18506+P28471+P63079); test: Displacement of [3H]EBOB from rat GABA-A receptor alpha4beta3delta expressed in HEK293 cell membranes up to 10 uM after 90 mins by liquid scintillation counting analysis relative to control; summary of the method: as §1
[18] = biological target: Gamma-aminobutyric acid receptor subunit alpha-6/beta-2 (Rattus norvegicus) (UniProt P30191+P63138); test: Displacement of [3H]EBOB from rat GABA-A receptor alpha6beta2 expressed in HEK293 cell membranes up to 10 uM after 90 mins by liquid scintillation counting analysis relative to control; summary of the method: as §1
[19] = biological target: T3, Gamma-aminobutyric acid receptor subunit alpha-6/beta-3/gamma-2 (Rattus norvegicus); test: (§4) Displacement of [3H]EBOB from rat GABA-A receptor alpha6beta3gamma2 expressed in HEK293 cell membranes after 90 mins in presence of GABA by liquid scintillation counting analysis
[20] = biological target: Gamma-aminobutyric acid receptor subunit alpha-6/beta-3/gamma-2 (Rattus norvegicus, UniProt P18508+P30191+P63079); test: as §4
[21] = biological target: T10, Gamma-aminobutyric acid receptor subunit alpha-4/beta-3/gamma-2 (Rattus norvegicus) (UniProt P18508+P28471+P63079); test: Displacement of [3H]EBOB from rat GABA-A receptor alpha4beta3gamma2 expressed in HEK293 cell membranes up to 10 uM after 90 mins by liquid scintillation counting analysis relative to control; summary of the method: as §1
[22] = biological target: Gamma-aminobutyric acid receptor subunit alpha-6/beta-2 (Rattus norvegicus, UniProt P30191+P63138); test: Displacement of [3H]EBOB from rat GABA-A receptor alpha6beta2 expressed in HEK293 cell membranes after 90 mins by liquid scintillation counting analysis; summary of the method: as §1
[23] = biological target: T2, Gamma-aminobutyric acid receptor subunit alpha-6/beta-3 (Rattus norvegicus); test: Modulation of rat […] GABA-A receptor alpha6beta3 expressed in HEK293 cells up to 10 uM in presence of GABA by patch-clamp assay relative to control; assay type: cell-based
Summary of the method: (§5)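 Rat GABA-A subunits were transiently co-transfected with eGFP into HEK293 cells on coverslips. Fluorescent cells were recorded by whole-cell patch clamp 48 h later; bath pH 7.4, KCl/KOH pipette pH 7.2. Compound was applied at increasing concentrations up to 10 µM with the receptor-specific GABA EC20. Peak currents were fitted logistically for EC50, Hill and % modulation, as mean ± S.E.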

[24] = biological target: T7, Gamma-aminobutyric acid receptor subunit alpha-1/beta-3/gamma-2 (Rattus norvegicus); test: Modulation of rat eGFP-fused GABA-A receptor alpha1beta3gamma2 expressed in HEK293 cells at <= 1 uM in presence of GABA by patch-clamp assay relative to control; assay type: cell-based
[25] = biological target: T9, Gamma-aminobutyric acid receptor subunit alpha-4/beta-3/delta (Rattus norvegicus); test: Modulation of rat […] GABA-A receptor alpha4beta3delta expressed in HEK293 cells up to 10 uM in presence of GABA by patch-clamp assay relative to control; assay type: cell-based; summary of the method: as §5
[26] = biological target: Gamma-aminobutyric acid receptor subunit alpha-1/beta-3/delta (Rattus norvegicus, UniProt P18506+P62813+P63079); test: Modulation of rat […] GABA-A receptor alpha1beta3delta expressed in HEK293 cells in presence of GABA by patch-clamp assay; assay type: cell-based; summary of the method: as §5
[27] = biological target: T6, Gamma-aminobutyric acid receptor subunit alpha-1/beta-3 (Rattus norvegicus); test: Modulation of rat […] GABA-A receptor alpha1beta3 expressed in HEK293 cells at <= 10 uM in presence of GABA by patch-clamp assay relative to control; assay type: cell-based
Summary of the method: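 Whole-cell patch clamp on eGFP-co-transfected HEK 293 cells expressing rat subunits, recorded 48 h post-transfection. KCl/KOH-based pipette solution, pH 7.2. Rising compound concentrations up to 10 µM co-applied with the receptor-specific GABA EC20. Peak currents fitted to a logistic function giving EC50, Hill coefficient and % modulation, mean ± S.E. of n experiments.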

[28] = biological target: T8, Gamma-aminobutyric acid receptor subunit alpha-4/beta-3 (Rattus norvegicus); test: Modulation of rat eGFP-fused GABA-A receptor alpha4beta3 expressed in HEK293 cells at <= 1 uM in presence of GABA by patch-clamp assay relative to control; assay type: cell-based
[29] = biological target: T5, Gamma-aminobutyric acid receptor subunit alpha-1/beta-3/delta (Rattus norvegicus); test: Modulation of rat […] GABA-A receptor alpha1beta3delta expressed in HEK293 cells up to 10 uM in presence of GABA by patch-clamp assay relative to control; assay type: cell-based; summary of the method: as §5
[30] = biological target: Gamma-aminobutyric acid receptor subunit alpha-4/beta-3/delta (Rattus norvegicus, UniProt P18506+P28471+P63079); test: Modulation of rat […] GABA-A receptor alpha4beta3delta expressed in HEK293 cells in presence of GABA by patch-clamp assay; assay type: cell-based; summary of the method: as §5
[31] = biological target: T10, Gamma-aminobutyric acid receptor subunit alpha-4/beta-3/gamma-2 (Rattus norvegicus); test: Modulation of rat eGFP-fused GABA-A receptor alpha4beta3gamma2 expressed in HEK293 cells at <=1 uM in presence of GABA by patch-clamp assay relative to control; assay type: cell-based
[32] = biological target: T3, Gamma-aminobutyric acid receptor subunit alpha-6/beta-3/gamma-2 (Rattus norvegicus); test: Modulation of rat eGFP-fused GABA-A receptor alpha6beta3gamma2 expressed in HEK293 cells at <= 1 uM in presence of GABA by patch-clamp assay relative to control; assay type: cell-based

T4 sequence (P18506 whole entry): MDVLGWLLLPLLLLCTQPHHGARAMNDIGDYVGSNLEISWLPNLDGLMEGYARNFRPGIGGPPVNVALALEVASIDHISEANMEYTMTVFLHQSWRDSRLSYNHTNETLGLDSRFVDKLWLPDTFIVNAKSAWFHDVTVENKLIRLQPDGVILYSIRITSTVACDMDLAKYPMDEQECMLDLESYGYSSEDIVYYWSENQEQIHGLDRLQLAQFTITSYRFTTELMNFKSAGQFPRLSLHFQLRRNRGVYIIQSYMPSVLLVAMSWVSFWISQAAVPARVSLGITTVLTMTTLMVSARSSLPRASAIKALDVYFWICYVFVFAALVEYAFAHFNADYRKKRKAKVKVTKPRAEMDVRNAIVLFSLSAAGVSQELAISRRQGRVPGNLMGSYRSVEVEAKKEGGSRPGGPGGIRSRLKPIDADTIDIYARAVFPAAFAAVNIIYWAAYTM
T4 sequence (P30191 whole entry): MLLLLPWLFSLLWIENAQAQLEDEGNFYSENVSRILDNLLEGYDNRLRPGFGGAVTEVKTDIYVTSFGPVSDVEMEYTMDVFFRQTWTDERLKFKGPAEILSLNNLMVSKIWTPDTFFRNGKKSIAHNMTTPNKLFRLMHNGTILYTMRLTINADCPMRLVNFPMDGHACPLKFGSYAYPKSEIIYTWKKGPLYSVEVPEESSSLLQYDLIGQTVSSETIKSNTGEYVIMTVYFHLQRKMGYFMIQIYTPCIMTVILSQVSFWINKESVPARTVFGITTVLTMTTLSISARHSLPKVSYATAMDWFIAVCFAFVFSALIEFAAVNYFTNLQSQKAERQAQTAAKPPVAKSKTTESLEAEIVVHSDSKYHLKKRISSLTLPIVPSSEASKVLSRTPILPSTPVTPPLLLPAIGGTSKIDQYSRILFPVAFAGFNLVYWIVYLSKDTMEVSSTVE
T4 sequence (P63079 whole entry): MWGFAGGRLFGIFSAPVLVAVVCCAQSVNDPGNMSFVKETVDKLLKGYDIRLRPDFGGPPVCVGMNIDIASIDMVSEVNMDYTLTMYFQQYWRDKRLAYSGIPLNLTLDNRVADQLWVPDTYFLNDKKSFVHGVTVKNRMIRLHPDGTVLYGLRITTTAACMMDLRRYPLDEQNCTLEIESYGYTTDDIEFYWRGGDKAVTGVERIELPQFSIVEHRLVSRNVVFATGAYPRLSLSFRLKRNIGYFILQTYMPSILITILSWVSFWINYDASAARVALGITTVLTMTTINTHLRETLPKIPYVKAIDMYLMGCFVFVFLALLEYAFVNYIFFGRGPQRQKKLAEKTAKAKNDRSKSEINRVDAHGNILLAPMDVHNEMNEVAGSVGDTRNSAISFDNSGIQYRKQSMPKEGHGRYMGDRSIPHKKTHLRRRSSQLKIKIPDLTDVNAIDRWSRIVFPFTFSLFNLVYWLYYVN
Sequence of Gamma-aminobutyric acid receptor subunit alpha-6/beta-2 (P30191 whole entry): as the sequence (P30191 whole entry) above
Sequence of Gamma-aminobutyric acid receptor subunit alpha-6/beta-2 (P63138 whole entry): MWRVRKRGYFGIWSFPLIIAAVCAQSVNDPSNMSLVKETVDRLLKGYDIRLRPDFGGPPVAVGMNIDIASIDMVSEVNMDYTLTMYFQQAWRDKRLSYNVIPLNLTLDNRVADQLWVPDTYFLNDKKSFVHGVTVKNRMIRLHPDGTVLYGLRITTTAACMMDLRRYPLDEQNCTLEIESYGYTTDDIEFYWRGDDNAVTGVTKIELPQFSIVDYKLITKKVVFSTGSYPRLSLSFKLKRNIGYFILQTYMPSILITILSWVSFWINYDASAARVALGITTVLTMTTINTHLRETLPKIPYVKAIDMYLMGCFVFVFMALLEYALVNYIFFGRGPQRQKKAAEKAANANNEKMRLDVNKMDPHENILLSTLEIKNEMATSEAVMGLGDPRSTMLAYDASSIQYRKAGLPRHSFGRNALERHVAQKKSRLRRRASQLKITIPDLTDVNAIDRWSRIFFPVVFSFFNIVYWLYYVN
Sequence of Gamma-aminobutyric acid receptor subunit alpha-6/beta-3 (P30191 whole entry): as the sequence (P30191 whole entry) above
Sequence of Gamma-aminobutyric acid receptor subunit alpha-6/beta-3 (P63079 whole entry): as the sequence (P63079 whole entry) above
Sequence of Gamma-aminobutyric acid receptor subunit alpha-6/beta-2/delta (P18506 whole entry): as the sequence (P18506 whole entry) above
Sequence of Gamma-aminobutyric acid receptor subunit alpha-6/beta-2/delta (P30191 whole entry): as the sequence (P30191 whole entry) above
Sequence of Gamma-aminobutyric acid receptor subunit alpha-6/beta-2/delta (P63138 whole entry): as the sequence (P63138 whole entry) above
Sequence of Gamma-aminobutyric acid receptor subunit alpha-1/beta-3/delta (P18506 whole entry): as the sequence (P18506 whole entry) above
Sequence of Gamma-aminobutyric acid receptor subunit alpha-1/beta-3/delta (P62813 whole entry): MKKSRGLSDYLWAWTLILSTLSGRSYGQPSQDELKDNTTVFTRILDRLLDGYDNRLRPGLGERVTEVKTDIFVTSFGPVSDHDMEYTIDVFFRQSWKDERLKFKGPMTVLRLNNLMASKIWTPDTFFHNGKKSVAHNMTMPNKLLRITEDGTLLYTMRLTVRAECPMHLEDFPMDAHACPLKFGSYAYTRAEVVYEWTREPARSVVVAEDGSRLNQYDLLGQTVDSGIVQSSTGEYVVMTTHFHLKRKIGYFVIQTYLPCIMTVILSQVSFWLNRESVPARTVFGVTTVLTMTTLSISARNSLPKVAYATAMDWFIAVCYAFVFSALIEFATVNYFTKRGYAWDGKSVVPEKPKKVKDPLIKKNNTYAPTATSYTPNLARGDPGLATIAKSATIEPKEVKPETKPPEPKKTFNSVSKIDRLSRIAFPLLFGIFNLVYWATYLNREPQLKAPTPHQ
Sequence of Gamma-aminobutyric acid receptor subunit alpha-1/beta-3/delta (P63079 whole entry): as the sequence (P63079 whole entry) above
Sequence of Gamma-aminobutyric acid receptor subunit alpha-4/beta-3/delta (P18506 whole entry, the tested form may be a part): as the sequence (P18506 whole entry) above
Sequence of Gamma-aminobutyric acid receptor subunit alpha-4/beta-3/delta (P28471 whole entry, the tested form may be a part): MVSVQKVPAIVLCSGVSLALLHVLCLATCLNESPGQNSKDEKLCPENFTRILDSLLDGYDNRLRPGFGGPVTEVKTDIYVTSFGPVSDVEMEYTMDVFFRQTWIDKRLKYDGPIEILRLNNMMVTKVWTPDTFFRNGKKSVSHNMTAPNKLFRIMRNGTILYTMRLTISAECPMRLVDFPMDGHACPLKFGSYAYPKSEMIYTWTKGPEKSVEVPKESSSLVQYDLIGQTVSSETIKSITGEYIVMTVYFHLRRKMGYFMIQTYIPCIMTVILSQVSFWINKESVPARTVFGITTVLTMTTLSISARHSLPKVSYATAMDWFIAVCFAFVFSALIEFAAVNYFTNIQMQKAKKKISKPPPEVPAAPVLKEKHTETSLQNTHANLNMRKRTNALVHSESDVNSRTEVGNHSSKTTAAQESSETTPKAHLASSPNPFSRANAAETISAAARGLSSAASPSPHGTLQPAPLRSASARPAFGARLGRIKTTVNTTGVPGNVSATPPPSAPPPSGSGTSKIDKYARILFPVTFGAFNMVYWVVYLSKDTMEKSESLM
Sequence of Gamma-aminobutyric acid receptor subunit alpha-4/beta-3/delta (P63079 whole entry, the tested form may be a part): as the sequence (P63079 whole entry) above
Sequence of Gamma-aminobutyric acid receptor subunit alpha-6/beta-3/gamma-2 (P18508 whole entry): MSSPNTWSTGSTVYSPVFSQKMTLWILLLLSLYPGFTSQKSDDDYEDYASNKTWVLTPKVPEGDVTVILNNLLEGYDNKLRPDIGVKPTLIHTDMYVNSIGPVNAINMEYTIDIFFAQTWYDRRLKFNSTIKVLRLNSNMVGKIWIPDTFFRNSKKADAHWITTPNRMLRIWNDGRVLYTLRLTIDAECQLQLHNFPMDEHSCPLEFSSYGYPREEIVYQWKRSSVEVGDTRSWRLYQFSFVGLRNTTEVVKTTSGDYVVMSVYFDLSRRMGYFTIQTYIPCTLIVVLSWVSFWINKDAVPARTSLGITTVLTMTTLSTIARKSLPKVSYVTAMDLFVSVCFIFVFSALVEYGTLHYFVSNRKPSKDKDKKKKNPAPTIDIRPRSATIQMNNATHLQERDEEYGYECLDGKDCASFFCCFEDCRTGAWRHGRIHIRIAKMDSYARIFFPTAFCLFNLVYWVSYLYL
Sequence of Gamma-aminobutyric acid receptor subunit alpha-6/beta-3/gamma-2 (P30191 whole entry): as the sequence (P30191 whole entry) above
Sequence of Gamma-aminobutyric acid receptor subunit alpha-6/beta-3/gamma-2 (P63079 whole entry): as the sequence (P63079 whole entry) above

- Imax [1]: 54%
- inhibition [2]: inactive
- inhibition [3]: inactive
SMILES: O=C(Nc1c(-c2cccs2)nc2ccccn12)c1ccc(OCc2ccccc2)cc1

- Imax [1]: 37%
- inhibition [2]: inactive
- Imax [3]: 15%
SMILES: O=C(Nc1c(-c2cccs2)nc2c(Br)cc(Br)cn12)c1ccc(OCCF)cc1

- Imax [4]: 53%
- inhibition [5]: inactive
- IC50 [6]: 760 nM
- Imax [7]: 55%
- IC50 [8]: 270 nM
- IC50 [9]: 1290 nM
- Imax [10]: 57%
- inhibition [11]: inactive
- Imax [2]: 11%
- IC50 [12]: 490 nM
- Imax [13]: 55%
- inhibition [14]: inactive
- inhibition [3]: inactive
- inhibition [15]: inactive
- inhibition [16]: inactive
- inhibition [17]: inactive
- Imax [18]: 33%
- Imax [19]: 44%
- IC50 [20]: 1280 nM
- inhibition [21]: inactive
- IC50 [22]: 740 nM
SMILES: O=C(Nc1c(-c2cccs2)nc2c(Br)cc(Br)cn12)c1ccc(OCCCCF)cc1
- Ratio IC50 (Rattus norvegicus): 3

- Activity [23]: 588%
- Activity [24]: inactive
- Imax [1]: 20%
- Activity [25]: 231%
- EC50 [26]: 860 nM
- Activity [27]: inactive
- Activity [28]: inactive
- Activity [29]: 213%
- EC50 [30]: 970 nM
- Activity [31]: inactive
- Activity [32]: inactive
SMILES: O=C(Nc1c(-c2cccs2)nc2ccccn12)c1ccc(Cl)cc1
